Data on seven molecules can be found in PubChem BioAssay.

A short description of assay [1]: inhibitors of TNFa-induced NFkB p65 translocation, primary screen, imaging, HUVEC, MLSMR starter and 10KST1 sets (AID 438).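 Also: compound added about 3h40 before a 20 min TNFalpha stimulation.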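 As to inhibition: signal is the nuclear over cytoplasmic p65 intensity ratio per well.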 The conditions noted are these: HUVEC TNFa-induced p65 nuclear translocation; cell count: measured here: nuclei count (cytotoxicity indicator), at 2.08 µM; inhibition: at 2 µM, stronger effect = higher value, 0% TNFa-plus-vehicle, 100% no-TNFa wells.
Assay [2] is described as follows: endothelial E-selectin expression blockers – imaging, HUVEC, immunofluorescence, MLSMR starter and 10KST1 sets, primary screen (AID 487;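 active = visually confirmed hit in the image check and inhibition above 20%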;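 as to inhibition: signal is fraction of cell area covered by stained E-selectin grains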;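 as to nuclei count: 100% = median nuclei count of all wells on the same plate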). The conditions noted are these: HUVEC TNFalpha-induced E-selectin immunofluorescence imaging, at 2 µM; inhibition: stronger effect = higher value; nuclei count: measured here: cell number, toxicity.
Assay [3] is described as follows: Primary imaging screen for DUSP6 inhibitors that restore phospho-Erk in transfected HeLa cells, chemical complementation (AID 609;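 active = compounds giving at least 50% inhibition in the cell-based MKP-3 phosphatase rescue imaging test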;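 as to inhibition: phospho-Erk level distribution per well compared with pooled transfected vehicle control wells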). The conditions noted are these: HeLa MKP-3 transfected, phospho-Erk imaging KS statistic, at 10 µM, cells stimulated with TPA for 15 min.
Assay [4] concerns the target Dual specificity protein phosphatase 6 (Homo sapiens) (UniProt Q16828). The assay is described as above. The conditions noted are these: HeLa MKP-3 transfected, phospho-Erk imaging KS statistic; at 10 µM; stronger effect = higher value; cells stimulated with TPA for 15 min.
In assay [5] the target is Voltage-gated potassium channel subunit beta-2 (Rattus norvegicus) (UniProt P62483). Kind of assay: inhibitors of rat Kvbeta2 reductase activity – biochemical, NADPH fluorescence, primary screen (AID 622;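 active = fluorescence slope higher than the sample average by over 3 SD, cut at about -0.22 in these data, passing the limit was not always enough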;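 also: slope of raw intensity against log time taken from 70 to 1610 s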). The conditions noted are these: recombinant KvBeta, 4-cyanobenzaldehyde reduction, at 10 µM, stronger effect = higher value.
Chain of Voltage-gated potassium channel subunit beta-2 (Rattus norvegicus) (P62483 whole entry, looked up): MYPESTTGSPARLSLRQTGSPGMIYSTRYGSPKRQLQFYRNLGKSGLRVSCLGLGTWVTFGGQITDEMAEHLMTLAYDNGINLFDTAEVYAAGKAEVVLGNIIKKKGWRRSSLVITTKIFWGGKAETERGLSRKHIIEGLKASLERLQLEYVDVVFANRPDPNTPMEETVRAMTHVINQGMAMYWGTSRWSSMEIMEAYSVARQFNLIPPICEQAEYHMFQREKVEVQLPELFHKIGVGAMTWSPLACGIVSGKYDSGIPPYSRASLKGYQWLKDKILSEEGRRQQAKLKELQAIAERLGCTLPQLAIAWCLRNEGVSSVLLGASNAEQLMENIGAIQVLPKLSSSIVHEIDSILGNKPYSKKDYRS
Assay [6] has the same target. Briefly: enhancers of rat Kvbeta2 NADPH turnover – biochemical, NADPH fluorescence, primary screen (AID 623;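 active = NADPH fluorescence slope more negative than the mean of all samples by about 3 SD, 99.7% confidence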;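 also: fluorescence intensity change per second fitted from 20 to 320 s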). The conditions noted are these: Recombinant KvBeta, NADPH fluorescence decrease slope, 10 min; at 10 µM; stronger effect = lower value.
The target of assay [7] is Alpha-2C adrenergic receptor (Homo sapiens) (UniProt P18825). Kind of assay: compounds altering alpha2C-coupled GIRK flux – cell-based, HEK293 alpha2C/GIRK1/2, thallium flux, primary screen (AID 624;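 active = fluorescence slope after compound addition differing from the mean of all screened samples at 99.7% confidence, in either direction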;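 also: slope of fluorescence ratio to pre-addition baseline per second over 15 to 24 s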). The conditions noted are these: thallium flux BTC fluorescence, at 10 µM, actives lie on both sides.
Chain of Alpha-2C adrenergic receptor (Homo sapiens) (P18825 whole entry, looked up): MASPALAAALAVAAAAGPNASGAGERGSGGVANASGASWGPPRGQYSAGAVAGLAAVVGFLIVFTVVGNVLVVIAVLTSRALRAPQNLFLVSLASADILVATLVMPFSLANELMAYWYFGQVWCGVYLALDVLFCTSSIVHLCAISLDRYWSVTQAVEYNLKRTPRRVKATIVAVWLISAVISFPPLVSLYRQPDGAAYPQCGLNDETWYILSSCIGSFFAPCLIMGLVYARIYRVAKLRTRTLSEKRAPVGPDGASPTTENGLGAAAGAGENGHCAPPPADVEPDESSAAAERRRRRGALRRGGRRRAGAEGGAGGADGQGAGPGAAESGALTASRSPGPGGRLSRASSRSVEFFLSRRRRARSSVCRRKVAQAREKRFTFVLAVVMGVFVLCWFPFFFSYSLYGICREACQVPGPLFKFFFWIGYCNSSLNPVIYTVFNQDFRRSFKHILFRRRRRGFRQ
Assay [8] is described as follows: inhibitors of larval lipid processing in zebrafish, primary screen, whole organism, PED6 fluorescence, gall bladder and intestine (AID 686;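 active = a full or partial loss of lipid-probe fluorescence in the fish gall bladder, intestine or both, judged by eye; inactive = no fluorescence loss, or compound toxic to the fish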;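 also: larvae 5 to 7 days old with five fish per well; signal comes from phospholipase A2 cleavage of quenched PED6 carried via bile; overnight exposure to compound and PED6 before scoring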). The conditions noted are these: Zebrafish larvae PED6 lipid processing, fluorescence scoring; screened at 20 µM (by protocol). Summed up: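 Also added: quenched phospholipase substrate PED6, 100 nM final, ingested by larvae; System: zebrafish larvae, 5-7 d; Quantity: 5 larvae per well; Compound: 20 µM single dose; Schedule: overnight compound and PED6 incubation; Read-out: visual per-well fluorescence inhibition score; Measured by: By-eye fluorescence microscopy; Medium: E3.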

A short description of assay [9]: loss of swimming-algae plug formation – whole organism, Chlamydomonas reinhardtii, WT vs cilia-less mutant, absorbance, 96-well, primary screen (AID 463189;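 active = inhibition at or above 50% relative to wild type and mutant plate controls; inactive = inhibition below 50%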;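 also: 0% = wild type cc124 cells in DMSO and 100% = ciliumless bld1 mutant cells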). The conditions noted are these: Chlamydomonas reinhardtii gravitaxis, OD600 absorbance, 2 days; at 10 µM; stronger effect = higher value.
Setting [10] is: measured here: cell density z-score.
Where [11] appears, read: measured here: nuclear c-Myc green intensity z-score.
[12] abbreviates: measured here: nuclear pErk red intensity z-score, stronger effect = higher value.

Active and inactive are the calls of the source.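 The calls were made as follows, unless noted: active = inhibition above 20% together with a positive visual image hit; inconclusive = visual image hit but inhibition not above 20%; inactive = no visual image hit.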

Chain of Dual specificity protein phosphatase 6 (Homo sapiens) (Q16828 whole entry, looked up): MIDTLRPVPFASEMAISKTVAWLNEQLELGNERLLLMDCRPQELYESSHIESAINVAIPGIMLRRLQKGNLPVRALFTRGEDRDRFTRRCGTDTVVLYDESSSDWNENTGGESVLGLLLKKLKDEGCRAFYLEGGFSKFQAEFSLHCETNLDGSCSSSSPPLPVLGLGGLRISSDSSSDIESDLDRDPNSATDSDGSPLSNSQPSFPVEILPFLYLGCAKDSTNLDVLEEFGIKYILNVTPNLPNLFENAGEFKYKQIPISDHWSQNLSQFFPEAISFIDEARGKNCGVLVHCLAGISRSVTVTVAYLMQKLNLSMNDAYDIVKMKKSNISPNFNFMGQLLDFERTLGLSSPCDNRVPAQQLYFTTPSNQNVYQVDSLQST

In the case of `N#CC12CCCCC1CC1CCCCC1(C#N)N2Cc1cccnc1` (stereo unspecified), the cell count in assay [1] is 364. Moreover, the inhibition (usually the drop in the measured response relative to a control, in per cent) in assay [1] is -10.3% (inactive); in assay [2] it was 3.8% (inactive); in assay [4], 17% (inactive); in assay [9] it was 44.6% (inactive). In assay [2], this molecule came in with a nuclei count of 97.2%. In addition, the z-score in assay [3] (setting [10]) is 1.59; in assay [3] (setting [11]), -0.921; in assay [3] (setting [12]), -1.61. The fluorescence slope in [5] is -0.557 (inactive). The NADPH fluorescence slope in [6] is -6.5e-05 (inactive). Also, the slope in [7] is 0.00335 (inactive). In [8], the molecule was classed as inactive.

On to `COc1cccc(-c2nn3c(-c4ccco4)nnc3s2)c1`, for which the cell count in assay [1] came to 611. Moreover, the inhibition in assay [1] was -8.6% (inactive); in assay [2], 16.8% (inactive); in assay [4] it was 2.92% (inactive); in assay [9], -2.32% (inactive). In assay [2], this molecule had a nuclei count of 155%. Also, the figures for the z-score in assay [3] (setting [10]), in assay [3] (setting [11]) and in assay [3] (setting [12]) were 0.808, -0.226 and -0.00224, respectively. Moreover, the fluorescence slope in assay [5] is -0.406 (inactive). The NADPH fluorescence slope in assay [6] was -0.000142 (inactive). Moreover, the slope in [7] was 0.00559 (inactive). Besides, the result in assay [8] was inactive.

With `Oc1ccc2c(c1)C1CCCC1(N1CCOCC1)O2` (stereo unspecified), the cell count in assay [1] is 414. Also, the inhibition in assay [1] is 0.7% (inactive); in assay [2] it was -83.5% (inactive); in assay [4], 3.42% (inactive); in assay [9], -3.55% (inactive). This molecule also registered a nuclei count in assay [2] of 128%. The z-score was 0.996 in assay [3] (setting [10]), -0.205 in [3] (setting [11]) and -1.79 in [3] (setting [12]). The fluorescence slope in assay [5] is -0.458 (inactive). Further, the NADPH fluorescence slope in assay [6] is -0.000124 (inactive). Further, the slope in assay [7] is 0.005 (inactive). The molecule was called inactive in [8].

Take `N#CCSc1nc2sc3c(c2c(=O)n1C1CCCCC1)CCCC3`: in assay [1], the cell count was 651. The inhibition in [1] was -21.9% (inactive); in [2], 9.7% (inactive); in assay [4], 3.56% (inactive); in assay [9], -20.7% (inactive). In assay [2], this molecule had a nuclei count of 167%. The z-score in [3] (setting [10]) is -0.927; in [3] (setting [11]) it was 0.708; in assay [3] (setting [12]), 1.09. Besides, the fluorescence slope in assay [5] was -0.354 (inactive). In addition, in assay [6], the NADPH fluorescence slope was -1.5e-05 (inactive). The slope in assay [7] was 0.00554 (inactive). Besides, the molecule was classed as inactive in [8].

Consider `Cc1cccc(OCc2nc(C)cc(=O)[nH]2)c1`, for which the cell count in [1] was 594. Further, the inhibition in assay [1] is -7.7% (inactive); in [2], -84.7% (inactive); in [4] it was 14% (inactive); in [9] it was -4.66% (inactive). This molecule had a nuclei count in assay [2] of 173%. In addition, the z-score is 2.18 in assay [3] (setting [10]), 0.349 in assay [3] (setting [11]) and -1.33 in assay [3] (setting [12]). Moreover, the fluorescence slope in assay [5] was -0.409 (inactive). Besides, the NADPH fluorescence slope in assay [6] was -2.4e-05 (inactive). For the same molecule, the slope in assay [7] is 0.00552 (inactive). Also, the result in assay [8] was inactive.

In the case of `O=C(c1coc(=O)c(Br)c1)N1CCCc2ccccc21`, the cell count in assay [1] worked out at 384. Besides, the inhibition in assay [1] was -0.8% (inactive); in assay [2], -39.7% (inactive); in assay [4], 3.42% (inactive); in [9], 36.5% (inactive). This molecule also gave a nuclei count in assay [2] of 134%. In addition, the z-score in [3] (setting [10]) was -0.336; in assay [3] (setting [11]), -1.15; in assay [3] (setting [12]) it was 0.12. Besides, the fluorescence slope in assay [5] was -0.437 (inactive). In addition, the NADPH fluorescence slope in assay [6] was -8e-05 (inactive). Besides, the slope in assay [7] was 0.00466 (inactive). The result in assay [8] was inactive.

In the case of `c1ccc(-c2nn3c(C4CCCCC4)nnc3s2)cc1`, the cell count in assay [1] was 527. The inhibition is -1.4% (inactive) in assay [1], -81.3% (inactive) in [2], -18.6% (inactive) in [4] and 6.49% (inactive) in assay [9]. The nuclei count in assay [2] is 142%. Also, the z-score in assay [3] (setting [10]) was -0.66; in assay [3] (setting [11]), 0.347; in [3] (setting [12]) it was 1.15. Also, the fluorescence slope in assay [5] is -0.435 (inactive). Moreover, in [6], the NADPH fluorescence slope was -8.4e-05 (inactive). For the same molecule, the slope in assay [7] was 0.00411 (inactive). In addition, the outcome in assay [8] was inactive.
